ChEMBL document CHEMBL1151181, “New sesterterpenes from the Antarctic sponge Suberites sp” (2004)

Experiments:
Assay type in all cases: functional
Candida albicans = assay: Antimicrobial activity against Candida albicans at 25 ug by paper-disk method; details: read-out: IZ
Outline: (§1)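 Paper-disk diffusion assay with 25 µg of compound per disk; activity read as diameter of the growth-inhibition zone in mm. The Streptococcus strain is given only as Streptococcus sp.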

Escherichia coli = assay: Antimicrobial activity against Escherichia coli at 25 ug by paper-disk method; details: read-out: IZ; outline: as §1
Staphylococcus aureus = assay: Antimicrobial activity against Staphylococcus aureus at 25 ug by paper-disk method; details: read-out: IZ; outline: as §1
K562 = assay: Cytotoxicity against human K562 cells by MTT method; details: read-out: LC50 (the source's name)
Outline: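 Human leukemia K562 cell line, MTT read-out; value expressed as LC50 in µg/mL.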

Bacillus subtilis = assay: Antimicrobial activity against Bacillus subtilis at 25 ug by paper-disk method; details: read-out: IZ; outline: as §1
Streptococcus = assay: Antimicrobial activity against Streptococcus at 25 ug by paper-disk method; details: read-out: IZ; outline: as §1

Row | SMILES | zone of inhibition at 25 µg/disc (Candida albicans) [mm] | zone of inhibition at 25 µg/disc (Escherichia coli) [mm] | zone of inhibition at 25 µg/disc (Staphylococcus aureus) [mm] | CC50 (K562) [µg/mL] | zone of inhibition at 25 µg/disc (Bacillus subtilis) [mm] | zone of inhibition at 25 µg/disc (Streptococcus) [mm]
1 | CC(=O)O[C@@H]1C[C@@]2(C)CC(c3ccc(C)c(O)c3)=CC[C@H]2[C@@]2(C)CCCC(C)(C)[C@H]12 [SUBERIPHENOL] | < 3 | < 3 | < 3 | > 100 | < 3 | < 3
2 | CC(=O)O[C@@H]1C=C(C)C(=O)C[C@H]1[C@@]1(O)CC[C@@H]2[C@@](C)(C[C@@H](OC(C)=O)[C@H]3C(C)(C)CCC[C@]23C)C1 | < 3 | < 3 | < 3 |  | < 3 | < 3
3 | CC(=O)O[C@@H]1C[C@@]2(C)CC([C@@H]3CC(=O)C(C)=C[C@H]3O)=CC[C@H]2[C@@]2(C)CCCC(C)(C)[C@H]12 [SUBERITENONE C] | < 3 | < 3 | < 3 | > 100 | < 3 | < 3
